From ChEMBL document CHEMBL1821598, “Synthesis, structure-activity relationship and biological evaluation of anticancer activity for novel N-substituted sophoridinic acid derivatives” (Bioorg Med Chem Lett, 2011)
≈ marks a conversion by molar mass, not a printed value. Calls of active or inactive are those of the source. The rule behind the calls is not given here.

What was measured:
HepG2 [1] = experiment: Inhibition of cell proliferation of human HepG2 cells at 30 ug/mL after 48 hrs by Sulforhodamine B assay; type: functional; settings: HepG2, 48 h
In short: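 HepG2 cells exposed to test compounds at 30 μg/mL for 48 h. HCPT at 30 μg/mL was the positive control. Proliferation was read by SRB and reported as % inhibition. Values are mean ± SD of three separate experiments.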

HepG2 [2] = experiment: Cell cycle arrest in human HepG2 cells assessed as accumulation at G2/M phase at 20 ug/mL after 24 hrs by flow cytometry (Rvb= 11.5%); type: functional
In short: (§1)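 HepG2 cells incubated with or without compound at 20 μg/mL for 4, 12 or 24 h. Cell cycle distribution (G0/G1, S, G2/M) was read from DNA content by flow cytometry. Untreated cells served as control.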

HepG2 [3] = experiment: Cell cycle arrest in human HepG2 cells assessed as accumulation at S phase at 20 ug/mL after 4 hrs by flow cytometry (Rvb= 25.4%); type: functional; in short: as §1
A549 = experiment: Inhibition of cell proliferation of human A549 cells at 30 ug/mL after 48 hrs by Sulforhodamine B assay; type: functional; settings: A549, 48 h
In short: (§2)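 Human tumor cell lines were treated at 30 μg/mL for 48 h. Antiproliferative activity was measured by SRB assay.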

HepG2 [4] = experiment: Cytotoxicity against human HepG2 cells after 48 hrs by Sulforhodamine B assay; type: functional, cell-based; settings: for IC50: HepG2, 48 h
In short: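 HepG2 cells treated at a series of concentrations for 48 h. Cell death was read by sulforhodamine B staining.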

HepG2 [5] = experiment: Cell cycle arrest in human HepG2 cells assessed as accumulation at S phase at 20 ug/mL after 24 hrs by flow cytometry (Rvb= 25.4%); type: functional; in short: as §1
HepG2 [6] = experiment: Cell cycle arrest in human HepG2 cells assessed as accumulation at S phase at 20 ug/mL after 12 hrs by flow cytometry (Rvb= 25.4%); type: functional; in short: as §1
HepG2 [7] = experiment: Cell cycle arrest in human HepG2 cells assessed as accumulation at G0/G1 phase at 20 ug/mL after 12 hrs by flow cytometry (Rvb= 63.1%); type: functional; in short: as §1
HepG2 [8] = experiment: Cell cycle arrest in human HepG2 cells assessed as accumulation at G0/G1 phase at 20 ug/mL after 4 hrs by flow cytometry (Rvb= 63.1%); type: functional; in short: as §1
[9] = biological target: T1, DNA topoisomerase 1 (Homo sapiens) (UniProt P11387); experiment: Inhibition of DNA topoisomerase 1 using DNA substrate after 0.5 hrs by gel electrophoresis
T1 sequence (whole entry): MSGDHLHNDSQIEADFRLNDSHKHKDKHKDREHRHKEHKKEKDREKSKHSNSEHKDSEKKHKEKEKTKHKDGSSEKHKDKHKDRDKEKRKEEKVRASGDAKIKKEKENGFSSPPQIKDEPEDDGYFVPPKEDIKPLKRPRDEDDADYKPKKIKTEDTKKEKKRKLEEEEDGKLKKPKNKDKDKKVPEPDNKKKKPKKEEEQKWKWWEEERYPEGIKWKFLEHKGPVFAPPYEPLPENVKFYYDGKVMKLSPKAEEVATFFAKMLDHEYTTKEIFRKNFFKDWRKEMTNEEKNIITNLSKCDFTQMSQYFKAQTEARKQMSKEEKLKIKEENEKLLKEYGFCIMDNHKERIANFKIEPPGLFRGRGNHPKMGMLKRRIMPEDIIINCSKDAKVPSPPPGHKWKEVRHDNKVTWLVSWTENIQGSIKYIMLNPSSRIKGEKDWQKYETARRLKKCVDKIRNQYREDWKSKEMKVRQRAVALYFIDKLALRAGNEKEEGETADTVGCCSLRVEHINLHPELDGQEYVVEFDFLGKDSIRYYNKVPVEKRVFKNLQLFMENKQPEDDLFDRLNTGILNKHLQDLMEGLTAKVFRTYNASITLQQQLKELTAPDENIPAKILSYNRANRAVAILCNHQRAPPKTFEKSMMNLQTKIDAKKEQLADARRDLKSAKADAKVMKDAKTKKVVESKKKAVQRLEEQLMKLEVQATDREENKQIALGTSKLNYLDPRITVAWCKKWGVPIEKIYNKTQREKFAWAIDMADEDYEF
In short: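 Run over a range of concentrations, with HCPT as positive control.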

HepG2 [10] = experiment: Cell cycle arrest in human HepG2 cells assessed as accumulation at G2/M phase at 20 ug/mL after 4 hrs by flow cytometry (Rvb= 11.5%); type: functional; in short: as §1
HepG2 [11] = experiment: Induction of apoptosis in human HepG2 cells assessed as disappearance of nuclear membrane and appearance of apoptotic body at 20 ug/mL after 48 hrs by microscopy relative to control; type: functional, cell-based
In short: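 HepG2 cells untreated or treated at 20 μg/mL for 48 h. Cells were harvested onto slides and examined by microscopy for apoptotic morphology.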

HepG2 [12] = experiment: Cell cycle arrest in human HepG2 cells assessed as accumulation at G2/M phase at 20 ug/mL after 12 hrs by flow cytometry (Rvb= 11.5%); type: functional; in short: as §1
HepG2 [13] = experiment: Cell cycle arrest in human HepG2 cells assessed as accumulation at G0/G1 phase at 20 ug/mL after 24 hrs by flow cytometry (Rvb= 63.1%); type: functional; in short: as §1
MCF7 = experiment: Inhibition of cell proliferation of human MCF7 cells at 30 ug/mL after 48 hrs by Sulforhodamine B assay; type: functional; settings: MCF7, 48 h; in short: as §2
[14] = Inhibition of cell proliferation of human […] cells at 30 ug/mL after 48 hrs by Sulforhodamine B assay; type: functional; in short: as §2

SMILES: O=C(O)CCC[C@H]1[C@H]2CCCN3CCC[C@@H](CN1C(=O)c1ccc(F)cc1)[C@@H]23
- inhibition at 30 µg/mL (HepG2 [1]): < 5%

SMILES: O=C(O)CCC[C@H]1[C@H]2CCCN3CCC[C@@H](CN1C(=O)c1ccc4c(c1)OCO4)[C@@H]23
- inhibition at 30 µg/mL (HepG2 [1]): 11.4%

SMILES: COc1ccc(C(=O)N2C[C@@H]3CCCN4CCC[C@@H]([C@H]34)[C@@H]2CCCC(=O)O)cc1
- inhibition at 30 µg/mL (HepG2 [1]): < 5%

SMILES: CC(Br)C(=O)N1C[C@@H]2CCCN3CCC[C@@H]([C@H]23)[C@@H]1CCCC(=O)O (stereo partly drawn)
- inhibition at 30 µg/mL (HepG2 [1]): 15.6%

SMILES: Cc1c(C(=O)N2C[C@@H]3CCCN4CCC[C@@H]([C@H]34)[C@@H]2CCCC(=O)O)cccc1[N+](=O)[O-]
- inhibition at 30 µg/mL (HepG2 [1]): 8.9%

SMILES: O=C(O)CCC[C@H]1[C@H]2CCCN3CCC[C@@H](CN1C(=O)c1ccccc1)[C@@H]23
- inhibition at 30 µg/mL (HepG2 [1]): < 5%

SMILES: CCOC(=O)N1C[C@@H]2CCCN3CCC[C@@H]([C@H]23)[C@@H]1CCCC(=O)O
- inhibition at 30 µg/mL (HepG2 [1]): 19.9%

SMILES: CC(=O)N1C[C@@H]2CCCN3CCC[C@@H]([C@H]23)[C@@H]1CCCC(=O)O
- inhibition at 30 µg/mL (HepG2 [1]): 11.2%

SMILES: O=C(O)CCC[C@H]1[C@H]2CCCN3CCC[C@@H](CN1C(=O)OCc1ccccc1)[C@@H]23
- inhibition at 30 µg/mL (HepG2 [1]): 8.4%

SMILES: O=C(O)CCC[C@H]1[C@H]2CCCN3CCC[C@@H](CN1C(=O)c1cccc([N+](=O)[O-])c1)[C@@H]23
- inhibition at 30 µg/mL (HepG2 [1]): < 5%

SMILES: Cc1ccc(C(=O)N2C[C@@H]3CCCN4CCC[C@@H]([C@H]34)[C@@H]2CCCC(=O)O)cc1
- inhibition at 30 µg/mL (HepG2 [1]): 8.5%

SMILES: COc1ccc(C(=O)N2C[C@@H]3CCCN4CCC[C@@H]([C@H]34)[C@@H]2CCCC(=O)O)cc1[N+](=O)[O-]
- inhibition at 30 µg/mL (HepG2 [1]): < 5%

SMILES: O=C(O)CCC[C@@H]1NC[C@@H]2CCCN3CCC[C@H]1[C@H]23 [SOPHORIDINIC ACID]
- inhibition at 30 µg/mL (HepG2 [1]): 10.3%

SMILES: O=C(O)CCC[C@H]1[C@H]2CCCN3CCC[C@@H](CN1S(=O)(=O)c1ccccc1)[C@@H]23
- inhibition at 30 µg/mL (HepG2 [1]): < 5%

SMILES: O=C(O)CCC[C@H]1[C@H]2CCCN3CCC[C@@H](CN1C(=O)c1ccc(F)c([N+](=O)[O-])c1)[C@@H]23
- inhibition at 30 µg/mL (HepG2 [1]): 7.7%

SMILES: COC(=O)N1C[C@@H]2CCCN3CCC[C@@H]([C@H]23)[C@@H]1CCCC(=O)O
- inhibition at 30 µg/mL (HepG2 [1]): 7.8%

SMILES: O=C(O)CCC[C@H]1[C@H]2CCCN3CCC[C@@H](CN1C(=O)CBr)[C@@H]23
- inhibition at 30 µg/mL (HepG2 [1]): 88%
- Activity (HepG2 [2]): 10.4%
- Activity (HepG2 [3]): 40.2%
- inhibition at 30 µg/mL (A549): 40%
- inhibition (HepG2 [4]): Dose-dependent effect
- IC50 (HepG2 [4]): 15.4 µg/mL (≈ 39.8 µM)
- Activity (HepG2 [5]): 41.8%
- Activity (HepG2 [6]): 38.3%
- Activity (HepG2 [7]): 53.8%
- Activity (HepG2 [8]): 50.4%
- inhibition [9]: Active
- Activity (HepG2 [10]): 9.43%
- Activity (HepG2 [11]): Active
- Activity (HepG2 [12]): 7.88%
- Activity (HepG2 [13]): 47.7%
- inhibition at 30 µg/mL (MCF7): 73.3%
- inhibition at 30 µg/mL [14]: 68%

SMILES: CC[C@@]1(O)C(=O)OCc2c1cc1n(c2=O)Cc2cc3cc(O)ccc3nc2-1 [HYDROXYCAMPTOTHECIN]
- inhibition at 30 µg/mL (HepG2 [1]): 92%

SMILES: O=C1CCC[C@@H]2[C@H]3CCCN4CCC[C@H](CN12)[C@@H]34 [SOPHORIDINE]
- inhibition at 30 µg/mL (HepG2 [1]): 13.8%
- inhibition [9]: Active

SMILES: COc1cc(C(=O)N2C[C@@H]3CCCN4CCC[C@@H]([C@H]34)[C@@H]2CCCC(=O)O)cc(OC)c1OC
- inhibition at 30 µg/mL (HepG2 [1]): 11.8%

SMILES: CC(C)(C)C(=O)N1C[C@@H]2CCCN3CCC[C@@H]([C@H]23)[C@@H]1CCCC(=O)O
- inhibition at 30 µg/mL (HepG2 [1]): 41.1%
- inhibition (HepG2 [4]): Dose-dependent effect
- IC50 (HepG2 [4]): 43.6 µg/mL (≈ 124 µM)

SMILES: Cc1ccc(S(=O)(=O)N2C[C@@H]3CCCN4CCC[C@@H]([C@H]34)[C@@H]2CCCC(=O)O)cc1
- inhibition at 30 µg/mL (HepG2 [1]): 13.4%

SMILES: Cc1ccc(CN2C[C@@H]3CCCN4CCC[C@@H]([C@H]34)[C@@H]2CCCC(=O)O)cc1
- inhibition at 30 µg/mL (HepG2 [1]): < 5%

SMILES: COc1ccc(CN2C[C@@H]3CCCN4CCC[C@@H]([C@H]34)[C@@H]2CCCC(=O)O)cc1
- inhibition at 30 µg/mL (HepG2 [1]): < 5%
